Experimental data taken from ChEMBL document CHEMBL1132213, “Tyrosine kinase inhibitors. 15. 4-(Phenylamino)quinazoline and 4-(phenylamino)pyrido[d]pyrimidine acrylamides as irreversible inhibitors of the ATP binding site of the epidermal growth factor receptor” (J Med Chem, 1999).
pIC50: −log10 of the molar value. “And” between values parts separate entries of the source, which are not always exact repeats. Equal values may be shown once. Each block holds one compound with its values, some of them ahead of it.

Columns and labels:
[1] = biological target: T1, Receptor tyrosine-protein kinase erbB-2 (Homo sapiens, UniProt P04626); test: Inhibition of heregulin-stimulated autophosphorylation of erbB2 in MDA-MB-453 cells.; type: cell-based
Procedure, shortened: (§1)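 MDA-MB-453 cells in αMEM/F12 with 10% FBS were grown to 90% confluency and held serum-free for 18 h. Cells were treated 1 h with varied inhibitor concentrations, then stimulated 5 min with heregulin (10 ng/mL) and lysed in boiling Laemmli buffer. Read-out was SDS-PAGE and antiphosphotyrosine Western blot with [125I]protein A detection and laser densitometry. IC50 is the average of two experiments.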

[2] = biological target: T1, Receptor tyrosine-protein kinase erbB-2; test: Inhibition of heregulin-stimulated autophosphorylation of ERBB2 receptor kinase in MDA-MB-453 cells.; type: cell-based; procedure, shortened: as §1
[3] = biological target: T2, Epidermal growth factor receptor (Homo sapiens, UniProt P00533)
[4] = biological target: T2, Epidermal growth factor receptor; remark: listed apart in the source
NCI-H125 [5] = test: In vivo activity against H125 xenograft in nude mice, ratio of treated/control median tumor mass at 50 mg/kg ip dose; type: functional; details: route intraperitoneal
Procedure, shortened: (§2)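 Nude (NCr nu/nu) mice of 18–22 g were randomized and implanted sc in the right axilla with serially passaged A431 or H125 tumor fragments on day 0. Dosing by average cage weight (6 mice/group) ip or po began at 100–150 mg tumor mass. The ip vehicle was 6% dimethylacetamide/94% 50 mM sodium lactate pH 4.0 suspension; later suspensions used 0.5% methylcellulose. T/C = median treated/control tumor mass ×100% on the last therapy day. T−C = days for tumors to reach 750 mg.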

A-431 [6] = test: In vivo activity against A431 xenograft in nude mice, weight change at 47 mg/kg ip dose; type: functional; details: route intraperitoneal; procedure, shortened: as §2
NCI-H125 [7] = test: In vivo activity against H125 xenograft in nude mice, weight change at 50 mg/kg ip dose; type: functional; details: route intraperitoneal; procedure, shortened: as §2
NCI-H125 [8] = test: In vivo activity against H125 xenograft in nude mice, ratio of treated/control median tumor mass at 50 mg/kg peroral dose; type: functional; details: route oral; procedure, shortened: as §2
A-431 [9] = test: In vivo activity against A431 xenograft in nude mice, ratio of treated/control median tumor mass at 150 mg/kg peroral dose; type: functional; details: route oral; procedure, shortened: as §2
A-431 [10] = test: In vivo activity against A431 xenograft in nude mice, weight change at 1150 mg/kg peroral dose; type: functional; details: dose 150 mg/kg; route oral; in the assay text read “150 mg/kg” for “1150 mg/kg”; procedure, shortened: as §2
A-431 [11] = test: In vivo activity against A431 xenograft in nude mice, ratio of treated/control median tumor mass at 47 mg/kg ip dose; type: functional; details: route intraperitoneal; procedure, shortened: as §2
A-431 [12] = test: Difference in days for treated (T) and control (C) A431 cell tumors to reach 750 mg at 47 mg/kg ip dose; type: functional; details: route intraperitoneal; procedure, shortened: as §2
A-431 [13] = test: Difference in days for treated (T) and control (C) A431 cell tumors to reach 750 mg at 260 mg/kg peroral dose; type: functional; details: route oral; procedure, shortened: as §2
A-431 [14] = test: In vivo activity against A431 xenograft in nude mice, ratio of treated/control median tumor mass at 260 mg/kg peroral dose; details: route oral
NCI-H125 [15] = test: In vivo activity against H125 xenograft in nude mice, ratio of treated/control median tumor mass at 250 mg/kg peroral dose; type: functional; details: route oral; procedure, shortened: as §2
A-431 [16] = test: Difference in days for treated (T) and control (C) A431 cell tumors to reach 750 mg at 75 mg/kg ip dose; type: functional; details: route intraperitoneal; procedure, shortened: as §2
NCI-H125 [17] = test: Difference in days for treated (T) and control (C) H125 cell tumors to reach 750 mg at 50 mg/kg ip dose; type: functional; details: route intraperitoneal; procedure, shortened: as §2
Mus musculus [18] = test: In vivo activity against tumor xenograft in nude mice, weight change at 75 mg/kg ip dose; type: functional; details: route intraperitoneal; procedure, shortened: as §2
NCI-H125 [19] = test: Difference in days for treated (T) and control (C) tumors to reach 750 mg at 250 mg/kg peroral dose; type: functional; details: route oral; procedure, shortened: as §2
A-431 [20] = test: In vivo activity against A431 cell tumor xenograft in nude mice at 75 ip mg/kg dose; type: functional; procedure, shortened: as §2
A-431 [21] = test: In vivo activity against A431 xenograft in nude mice, weight change at 260 mg/kg peroral dose; details: route oral
NCI-H125 [22] = test: In vivo activity against H125 xenograft in nude mice, weight change at 250 mg/kg peroral dose; type: functional; details: route oral; procedure, shortened: as §2
A-431 [23] = test: In vivo activity against A431 xenograft in nude mice, ratio of treated/control median tumor mass at 200 mg/kg peroral dose; type: functional; details: route oral; procedure, shortened: as §2
Mus musculus [24] = test: Difference in days for treated (T) and control (C) tumors to reach 750 mg at 200 mg/kg ip dose; type: functional; details: route intraperitoneal; procedure, shortened: as §2
A-431 [25] = test: (§3) In vivo activity against A431 xenograft in nude mice, weight change at 200 mg/kg peroral dose; type: functional; details: route oral; procedure, shortened: as §2
NCI-H125 [26] = test: In vivo activity against H125 xenograft in nude mice, ratio of treated/control median tumor mass at 200 mg/kg peroral dose; type: functional; details: route oral; procedure, shortened: as §2
NCI-H125 [27] = test: (§4) In vivo activity against H125 xenograft in nude mice, weight change at 200 mg/kg peroral dose; type: functional; details: route oral; procedure, shortened: as §2
NCI-H125 [28] = test: In vivo activity against H125 xenograft in nude mice, weight change at 9.6 mg/kg ip dose; type: functional; details: route intraperitoneal
Procedure, shortened: (§5)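 NCr nu/nu mice (18–22 g, 6/dose group) implanted sc in the right axilla with serially passaged H125 NSCLC fragments on day 0. Dosing ip by average cage weight as a fine suspension in 6% dimethylacetamide/94% 50 mM sodium lactate pH 4.0, started at tumor mass 100–150 mg. Read-outs were body weight change and treated-minus-control days to reach 750 mg.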

A-431 [29] = test: In vivo activity against A431 xenograft in nude mice, weight change at 12 mg/kg ip dose; type: functional; details: route intraperitoneal; procedure, shortened: as §2
A-431 [30] = test: Difference in days for treated (T) and control (C) A431 cell tumors to reach 750 mg at 12 mg/kg ip dose; type: functional; details: route intraperitoneal; procedure, shortened: as §2
NCI-H125 [31] = test: Difference in days for treated (T) and control (C) H125 cell tumors to reach 750 mg at 9.6 mg/kg ip dose; type: functional; details: route intraperitoneal; procedure, shortened: as §5
NCI-H125 [32] = test: In vivo activity against H125 xenograft in nude mice, ratio of treated/control median tumor mass at 9.6 mg/kg peroral dose; type: functional; details: route intraperitoneal, in the assay text read “intraperitoneal” for “peroral”
A-431 [33] = test: In vivo activity against A431 xenograft in nude mice, ratio of treated/control median tumor mass at 212 mg/kg peroral dose; type: functional; details: dose 12 mg/kg; route intraperitoneal; in the assay text read “12 mg/kg intraperitoneal dose” for “212 mg/kg peroral dose”; procedure, shortened: as §2
NCI-H125 [34] = test: as §4; type: functional, organism-based; parameters: dose 200 mg/kg; procedure, shortened: as §2
A-431 [35] = test: as §3; type: functional, organism-based; parameters: dose 200 mg/kg; procedure, shortened: as §2
Mus musculus [36] = test: Difference in days for treated (T) and control (C) tumors to reach 750 mg at 200 mg/kg peroral dose; type: functional; details: route oral; procedure, shortened: as §2
A-431 [37] = test: In vivo activity against A431 xenograft in nude mice, ratio of treated/control median tumor mass at 40 mg/kg peroral dose; type: functional; details: route oral; procedure, shortened: as §2
A-431 [38] = test: Difference in days for treated (T) and control (C) A431 cell tumors to reach 750 mg at 40 mg/kg peroral dose; type: functional; details: route oral; procedure, shortened: as §2
A-431 [39] = test: In vivo activity against A431 xenograft in nude mice, weight change at 40 mg/kg peroral dose; type: functional; details: route oral; procedure, shortened: as §2

T2 sequence (P00533 whole entry): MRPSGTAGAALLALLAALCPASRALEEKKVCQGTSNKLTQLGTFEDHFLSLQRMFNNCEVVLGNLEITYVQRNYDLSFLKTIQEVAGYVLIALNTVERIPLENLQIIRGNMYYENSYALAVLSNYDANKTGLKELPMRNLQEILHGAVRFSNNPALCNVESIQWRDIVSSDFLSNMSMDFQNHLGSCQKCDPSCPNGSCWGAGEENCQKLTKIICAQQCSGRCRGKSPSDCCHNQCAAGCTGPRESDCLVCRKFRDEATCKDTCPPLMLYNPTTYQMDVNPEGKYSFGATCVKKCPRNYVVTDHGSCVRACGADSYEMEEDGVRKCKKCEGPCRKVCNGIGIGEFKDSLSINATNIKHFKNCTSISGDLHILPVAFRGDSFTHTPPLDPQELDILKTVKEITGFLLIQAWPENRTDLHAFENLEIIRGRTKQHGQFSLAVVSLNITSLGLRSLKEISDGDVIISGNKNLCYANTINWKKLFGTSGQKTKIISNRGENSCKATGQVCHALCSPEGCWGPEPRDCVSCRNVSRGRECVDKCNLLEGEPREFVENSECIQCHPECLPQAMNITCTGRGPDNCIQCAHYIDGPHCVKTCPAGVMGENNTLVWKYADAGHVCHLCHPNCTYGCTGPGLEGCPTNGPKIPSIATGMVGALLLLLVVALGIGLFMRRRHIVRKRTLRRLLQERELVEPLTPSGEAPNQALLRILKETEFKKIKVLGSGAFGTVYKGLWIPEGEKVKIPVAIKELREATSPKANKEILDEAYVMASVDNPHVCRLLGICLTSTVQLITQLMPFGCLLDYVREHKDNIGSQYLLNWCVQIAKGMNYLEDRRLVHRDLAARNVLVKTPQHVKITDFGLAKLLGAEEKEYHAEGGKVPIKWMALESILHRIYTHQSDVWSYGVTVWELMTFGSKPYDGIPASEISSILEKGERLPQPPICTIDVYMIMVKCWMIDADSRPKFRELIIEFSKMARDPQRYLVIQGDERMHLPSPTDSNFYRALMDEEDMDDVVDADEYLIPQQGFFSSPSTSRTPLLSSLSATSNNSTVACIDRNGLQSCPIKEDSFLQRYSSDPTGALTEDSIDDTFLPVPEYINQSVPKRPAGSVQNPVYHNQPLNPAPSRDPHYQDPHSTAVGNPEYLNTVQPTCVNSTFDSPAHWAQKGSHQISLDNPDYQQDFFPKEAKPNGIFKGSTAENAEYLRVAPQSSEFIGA
T1 sequence (P04626 whole entry): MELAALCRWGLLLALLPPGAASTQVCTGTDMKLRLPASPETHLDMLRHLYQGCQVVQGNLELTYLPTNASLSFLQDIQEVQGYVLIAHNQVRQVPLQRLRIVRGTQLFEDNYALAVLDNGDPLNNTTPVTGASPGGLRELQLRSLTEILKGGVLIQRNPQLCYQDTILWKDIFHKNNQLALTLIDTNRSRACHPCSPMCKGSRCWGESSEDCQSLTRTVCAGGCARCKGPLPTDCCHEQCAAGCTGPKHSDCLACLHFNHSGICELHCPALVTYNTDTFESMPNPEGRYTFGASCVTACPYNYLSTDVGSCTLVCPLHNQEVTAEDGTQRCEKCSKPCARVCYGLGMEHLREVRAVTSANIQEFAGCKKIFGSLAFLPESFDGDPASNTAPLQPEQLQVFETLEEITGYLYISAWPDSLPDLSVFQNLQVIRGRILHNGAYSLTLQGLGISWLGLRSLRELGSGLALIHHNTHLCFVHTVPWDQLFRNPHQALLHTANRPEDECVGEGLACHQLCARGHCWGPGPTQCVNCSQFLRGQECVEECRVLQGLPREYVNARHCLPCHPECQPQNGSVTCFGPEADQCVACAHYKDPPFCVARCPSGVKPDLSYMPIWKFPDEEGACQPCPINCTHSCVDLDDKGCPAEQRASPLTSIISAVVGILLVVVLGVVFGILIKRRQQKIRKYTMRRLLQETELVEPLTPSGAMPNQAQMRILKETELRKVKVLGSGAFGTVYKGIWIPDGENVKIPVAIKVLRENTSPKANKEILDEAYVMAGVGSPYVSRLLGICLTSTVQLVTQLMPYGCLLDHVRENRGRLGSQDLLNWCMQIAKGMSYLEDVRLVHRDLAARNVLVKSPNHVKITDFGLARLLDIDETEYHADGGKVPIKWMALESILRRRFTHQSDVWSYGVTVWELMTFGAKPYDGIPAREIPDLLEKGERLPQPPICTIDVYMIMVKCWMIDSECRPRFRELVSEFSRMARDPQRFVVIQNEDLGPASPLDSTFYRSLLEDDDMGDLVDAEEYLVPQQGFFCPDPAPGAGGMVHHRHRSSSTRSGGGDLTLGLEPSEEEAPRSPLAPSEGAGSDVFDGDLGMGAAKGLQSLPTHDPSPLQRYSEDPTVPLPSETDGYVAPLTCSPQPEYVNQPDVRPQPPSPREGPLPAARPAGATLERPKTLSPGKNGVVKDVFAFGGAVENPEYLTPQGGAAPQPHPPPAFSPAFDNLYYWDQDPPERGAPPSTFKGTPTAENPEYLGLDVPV

pIC50 [3]: 9.16
pIC50 [2]: 8.14
pIC50 [4]: 8.57
Structure (SMILES): C=CC(=O)Nc1ccc2ncnc(Nc3ccc(F)c(Br)c3)c2c1

pIC50 [2]: 8.24
Structure (SMILES): C=CC(=O)Nc1ccc2ncnc(Nc3cccc(Br)c3)c2c1
T/C (NCI-H125 [5]): 15%
Weight change (A-431 [6]): -1 g
Weight change (NCI-H125 [7]): -1.5 g
T/C (NCI-H125 [8]): 8%
T/C (A-431 [9]): 2%
Weight change (A-431 [10]): -1.7 g
T/C (A-431 [11]): 2%
T-C (A-431 [12]): 29 days and 15.7 days

pIC50 [2]: 7.66
Structure (SMILES): C=CC(=O)Nc1ccc2ncnc(Nc3cccc(C)c3)c2c1
T/C (NCI-H125 [5]): 15%
T-C (A-431 [13]): 28.2 days
T/C (A-431 [14]): 3%
T/C (NCI-H125 [15]): 24%
T-C (A-431 [16]): 32.3 days
T-C (NCI-H125 [17]): 11.9 days
Weight change (NCI-H125 [7]): 0 g
Weight change (Mus musculus [18]): -2.2 g
T-C (NCI-H125 [19]): 10.5 days
T/C (A-431 [20]): 11%
Weight change (A-431 [21]): -1.3 g
Weight change (NCI-H125 [22]): -0.1 g

pIC50 [4]: 8.00
Structure (SMILES): C=CC(=O)Nc1ccc2ncnc(N3CCc4ccc(Br)cc43)c2c1

More lines, now with the values behind:

Structure (SMILES): C=CC(=O)Nc1cc2c(Nc3cccc(C)c3)ncnc2cn1
pIC50 [1]: 8.06

Structure (SMILES): C=CC(=O)Nc1ccc2ncnc(Nc3ccc(F)c(Cl)c3)c2n1
pIC50 [2]: 7.92

Structure (SMILES): C=CC(=O)Nc1ccc2ncnc(Nc3ccc(F)c(Br)c3)c2n1
pIC50 [3]: 8.92
pIC50 [2]: 7.59
pIC50 [4]: 7.74

Structure (SMILES): C=CC(=O)Nc1ccc2c(Nc3cccc(Br)c3)ncnc2c1
pIC50 [3]: 9.35
pIC50 [2]: 7.14

Structure (SMILES): C=CC(=O)Nc1cc2c(Nc3ccc(F)c(Cl)c3)ncnc2cn1
pIC50 [3]: 9.11
T/C (A-431 [23]): 12%
T-C (Mus musculus [24]): 18.3 days and 12.7 days
Weight change (A-431 [25]): -0.3 g
pIC50 [2]: 8.52
pIC50 [4]: 8.48
T/C (NCI-H125 [26]): 27%
Weight change (NCI-H125 [27]): -1.8 g

Structure (SMILES): C=CC(=O)Nc1ccc2ncnc(Nc3ccc(Oc4ccccc4)cc3)c2c1
pIC50 [2]: 8.07

Structure (SMILES): C=CC(=O)Nc1cc2c(Nc3cccc(Br)c3)ncnc2cn1
Weight change (NCI-H125 [28]): -1.3 g
Weight change (A-431 [29]): -2.4 g
T-C (Mus musculus [24]): 24.3 days and 16.5 days
pIC50 [2]: 8.41
T-C (A-431 [30]): 12 days
T-C (NCI-H125 [31]): 8.7 days
T/C (NCI-H125 [32]): 26%
T/C (NCI-H125 [26]; 200 mg/kg): 11% and 20%
T/C (A-431 [33]): 17%
Weight change (NCI-H125 [34]): Weight gain

Structure (SMILES): C=CC(=O)Nc1cc2c(Nc3ccc(F)c(Br)c3)ncnc2cn1
pIC50 [3]: 9.14
T/C (A-431 [23]): 13%
T-C (Mus musculus [24]): 51.1 days and 18.2 days
pIC50 [2]: 8.96
pIC50 [4]: 8.68
Weight change (A-431 [35]): Weight gain
T/C (NCI-H125 [26]): 19%
Weight change (NCI-H125 [27]): -1.8 g

Structure (SMILES): C=CC(=O)Nc1ccc2ncnc(Nc3ccc(F)c(Cl)c3)c2c1
pIC50 [3]: 9.12
T-C (Mus musculus [36]): 27.4 days
pIC50 [2]: 8.37
T/C (A-431 [37]): 11%
pIC50 [4]: 8.51
T-C (A-431 [38]): 20.8 days
Weight change (A-431 [39]): 0 g
T/C (NCI-H125 [26]): 16%
Weight change (NCI-H125 [27]): -0.3 g
